Experimental data collected from several papers.
Each line is one published result; the experiments were not run side by side.

Cc1noc(C)c1CC(=O)N1CCOc2c(cc(-c3cccc(Cl)c3)cc2OCC2CCCN(C)C2)C1 (stereo not drawn)
solubility (water): 75 µM

N=C(N)NCCC[C@H](NC(=O)[C@@H](NC(=O)[C@H](Cc1cscn1)NC(=O)CCc1ccccc1)C1CCCCC1)C(=O)c1nc2ccccc2s1
solubility (PBS; 90 min, pH 7.4): > 10 µM

Cc1c(C(=O)O)ccc2c3n(nc12)[C@@H]1[C@H](C3)N(CC2CC2)[C@@]2(C(=O)Nc3cc(Cl)ccc32)[C@H]1c1cccc(Cl)c1F
solubility (aqueous buffer; pH 6.8): < 1 µg/mL

C/C(=N/c1ccc(/N=C/c2ccc(/C=N/c3ccc(/N=C(/C)N(C)C)cc3)cc2)cc1)N(C)C
solubility (shake flask; PBS; pH 7.4, 25 °C): 0.38 µg/mL

N#C[C@@]12C[C@@H]1[C@@H](n1cnc3c(N[C@@H](C4CCC4)C4CC4)nc(I)nc31)[C@H](O)[C@@H]2O
solubility (aqueous buffer; pH 7.4): 50 µg/mL

Cc1cc(C)c2nc(-c3ccncc3)cc(C(=O)NCCCn3ccnc3)c2c1
solubility (PBS): > 20 µM

O=[N+]([O-])c1cccc(/C=N/c2c(-c3ccccc3)nc3ccc(Cl)cn23)c1
solubility (aqueous buffer; pH 7): 25 µg/mL

Cn1cnc2ccc(Nc3c(F)ccc(NS(=O)(=O)N4CC(F)C4)c3Cl)c(Cl)c2c1=O
solubility (aqueous buffer; pH 2.05): 2 µg/mL

CC(=O)C(C)n1c(CN2CCN(c3cccc(Cl)c3)CC2)nc2c1c(=O)n(C)c(=O)n2C (stereo not drawn)
solubility (PBS): > 20 µM

Cn1cncc1[C@@](N)(c1ccc(Cl)cc1)c1ccc2c(c1)c(-c1cccc(Cl)c1)cc(=O)n2C
solubility (simulated gastric fluid; pH 1.02, 25 °C, acidic): > 3750 µg/mL

Oc1ccccc1/C=N/c1c(-c2ccccc2)nc2ccc(Cl)cn12
solubility (aqueous buffer; pH 7): 125 µg/mL

COc1ccc2cc3n(c(=O)c2c1OC)CCc1cc2c(cc1-3)OCO2
solubility (water; 24 h, 25 °C): < 0.05 µg/mL
